Source: ChEMBL document CHEMBL5131497, “Design, Synthesis, and Characterization of TNP-2198, a Dual-Targeted Rifamycin-Nitroimidazole Conjugate with Potent Activity against Microaerophilic and Anaerobic Bacterial Pathogens” (J Med Chem, 2022)
Converted amounts (≈) assume the structure as drawn.

Experiments:
[1] = Drug distribution in Sprague-Dawley rat brain measured at 2 hrs; format: ADME, tissue-based; conditions: read-out: Ct
How it was run: (§1)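 Sprague–Dawley rats were dosed with TNP-2198. Concentrations were measured in plasma (ng/mL) and in tissues or contents (ng/g) at 0.5, 2, 6, 12 and 24 h after dosing. Values below the limit of quantification are reported as BLOQ.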

[2] = Drug distribution in Sprague-Dawley rat vaginal tissue measured at 0.5 hrs; format: ADME, tissue-based, Vagina; conditions: female, read-out: Ct; how it was run: as §1
[3] = Volume of distribution at steady state in Sprague-Dawley rat at 10 mg/kg, iv; format: ADME, organism-based; conditions: in vivo, read-out: Vdss
[4] = Drug distribution in Sprague-Dawley rat brain measured at 12 hrs; format: ADME, tissue-based; conditions: in vivo, BLD = below limit of detection; how it was run: as §1
[5] = Drug distribution in Sprague-Dawley rat vaginal secretion measured at 2 hrs; format: ADME, tissue-based, Vaginal fluid; conditions: female, read-out: Ct; how it was run: as §1
Clostridioides difficile [6] = assay: Antibacterial activity against Clostridioides difficile clinical isolate USA; format: functional
[7] = AUC in C57BL/6 mouse at 5 mg/kg, iv; format: ADME, organism-based; set-up: dose 5 mg/kg, route iv; conditions: in vivo
How it was run: (§2)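 Plasma PK after single intravenous or oral dosing. Mice C57BL/6 at 5 mg/kg IV or 20 mg/kg PO; Sprague–Dawley rats at 10 mg/kg IV or 50 mg/kg PO; beagle dogs at 5 mg/kg IV or 25 mg/kg PO. AUC reported in ng·h/mL. Clearance from the IV arms in mL/min·kg.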

[8] = Drug distribution in Sprague-Dawley rat stomach tissue measured at 6 hrs; format: ADME, tissue-based; conditions: read-out: Ct; how it was run: as §1
Helicobacter pylori [9] = assay: Antibacterial activity against Helicobacter pylori infected in C57/BL6 mouse assessed as bacterial load in stomach at 1 mg/kg administered twice daily via oral gavage starting from 7 days post inoculation and administered for 7 days in presence of 10 mg/kg clarithromycin and 20 mg/kg amoxicillin (reference value: 5.25 log10CFU); format: functional; conditions: time 7 day
[10] = Half life in Beagle dog at 5 mg/kg, iv; format: ADME, organism-based, Canis lupus familiaris; conditions: in vivo
How it was run: (§3)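 Single-dose PK of TNP-2198 was run in C57BL/6 mice (IV 5 mg/kg; PO 20 mg/kg) and beagle dogs (IV 5 mg/kg; PO 25 mg/kg). Terminal half-life (h) was derived from plasma profiles, together with Tmax, Vdss, CL, AUC and oral bioavailability.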

[11] = Drug distribution in Sprague-Dawley rat vaginal secretion measured at 24 hrs; format: ADME, tissue-based, Vaginal fluid; conditions: female, read-out: Ct; how it was run: as §1
Gardnerella vaginalis [12] = assay: Resistance development in Gardnerella vaginalis MMX 5973 assessed as mutation prevention concentration using at 4.50 x 10^8 CFU inoculum; format: functional; conditions: dose 0.5 µg/ml
Syrian golden hamster [13] = assay: Antibacterial activity against Clostridioides difficile UNT-103-1 infected in Syrian hamster assessed as mortality at 5 mg/kg, po administered once a daily for 5 days after 18 hrs post 10 mg/kg clindamycin treatment and measured after 7 to 9 days; format: functional, Mesocricetus auratus; conditions: time 7-9 day
How it was run: (§4)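 Male Golden Syrian hamsters (80-90 g), housed singly, were gavaged with C. difficile UNT103-1 grown in sporulation medium broth and diluted to OD600 1 in prereduced broth. […] From 18 h later, drug or vehicle was given by oral gavage once daily for 5 days. Survival was recorded through day 21.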

Gardnerella vaginalis [14] = assay: Antibacterial activity against Gardnerella vaginalis ATCC 14018; format: functional
[15] = Drug distribution in Sprague-Dawley rat vaginal tissue measured at 2 hrs; format: ADME, tissue-based, Vagina; conditions: female, read-out: Ct; how it was run: as §1
Helicobacter pylori [16] = assay: Resistance development in Helicobacter pylori MMX 3719 assessed as spontaneous resistance frequency using at 1.90 x 10^8 CFU inoculum at 2 ug/ml; format: functional; conditions: dose 2 µg/ml
How it was run: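 H. pylori MMX 3719 exposed to 0.5, 1, 2 and 4 µg/mL drug with an inoculum of 1.90×10^8 CFU at each level. Two independent tests were run, and resistant colonies were counted and averaged. A spontaneous resistance frequency was reported for each concentration, and the MPC was taken across the concentrations tested.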

Syrian golden hamster [17] = assay: Antibacterial activity against Clostridioides difficile UNT-103-1 infected in Syrian hamster assessed as survival at 5 mg/kg, po administered once a daily for 5 days after 18 hrs post 10 mg/kg clindamycin treatment; format: functional, Mesocricetus auratus; conditions: time 5 day; how it was run: as §4
[18] = Antibacterial activity against Mobiluncus mulieris ATCC 35243; format: functional
[19] = Drug distribution in Sprague-Dawley rat brain measured at 0.5 hrs; format: ADME, tissue-based; conditions: read-out: Ct; how it was run: as §1
[20] = Half life in Beagle dog at 25 mg/kg, po; format: ADME, organism-based, Canis lupus familiaris; conditions: in vivo; how it was run: as §3
[21] = Drug distribution in Sprague-Dawley rat stomach content measured at 12 hrs; format: ADME, tissue-based; conditions: read-out: Ct; how it was run: as §1
[22] = Drug distribution in Sprague-Dawley rat large intestine tissue measured at 24 hrs; format: ADME, tissue-based; conditions: read-out: Ct; how it was run: as §1
Bacteroides fragilis = assay: Antibacterial activity against metronidazole-resistant Bacteroides fragilis MMX 3387; format: functional
Gardnerella vaginalis [23] = assay: Antibacterial activity against Gardnerella vaginalis clinical isolate China; format: functional
[24] = AUC in Beagle dog at 5 mg/kg, iv; format: ADME, organism-based, Canis lupus familiaris; set-up: dose 5 mg/kg, route iv; conditions: in vivo; how it was run: as §2
[25] = AUC in Sprague-Dawley rat at 10 mg/kg, iv; format: ADME, organism-based; set-up: dose 10 mg/kg, route iv; conditions: in vivo; how it was run: as §2
[26] = Drug distribution in Sprague-Dawley rat ascites fluid measured at 0.5 hrs; format: ADME, tissue-based, Ascitic fluid; conditions: read-out: Ct; how it was run: as §1
[27] = Drug distribution in Sprague-Dawley rat gums measured at 12 hrs; format: ADME, tissue-based, Gingiva; conditions: read-out: Ct; how it was run: as §1
Bifidobacterium longum = assay: Antibacterial activity against Bifidobacterium longum ATCC 15707; format: functional
Helicobacter pylori [28] = assay: Antibacterial activity against Helicobacter pylori clinical isolate USA; format: functional
[29] = Drug distribution in Sprague-Dawley rat vaginal secretion measured at 12 hrs; format: ADME, tissue-based, Vaginal fluid; conditions: female, read-out: Ct; how it was run: as §1
[30] = tested on: Porphyromonas asaccharolytica; assay: Antibacterial activity against metronidazole-resistant Prevotella asaccharolytica MMX 3552; format: functional
Clostridium sporogenes = assay: Antibacterial activity against Clostridium sporogenes ATCC 19404; format: functional
[31] = Clearance in Sprague-Dawley rat at 10 mg/kg, iv; format: ADME, organism-based; conditions: in vivo; how it was run: as §2
Clostridioides difficile [32] = assay: Resistance development in Clostridioides difficile MMX 4381 assessed as mutation prevention concentration using at 1.90 x 10^8 CFU inoculum; format: functional; conditions: dose 0.5 µg/ml

CO[C@H]1/C=C/O[C@@]2(C)Oc3c(C)c(O)c4c(c3C2=O)C2=NC3(CCN(CCn5c([N+](=O)[O-])cnc5C)CC3)NC2=C(NC(=O)/C(C)=C\C=C\[C@H](C)[C@H](O)[C@@H](C)[C@@H](O)[C@@H](C)[C@H](OC(C)=O)[C@@H]1C)C4=O [RIFASUTENIZOL]
concentration at 2 h [1]: 392 ng/g | concentration at 0.5 h [2]: 2800 ng/g | Vd [3]: 1.6 L/kg | Ct [4]: Bld | concentration at 2 h [5]: 43700 ng/g | MIC (Clostridioides difficile [6]): 0.002 µg/mL (≈ 0.00212 µM) | MIC90 (Clostridioides difficile [6]): 1 µg/mL (≈ 1.06 µM) | AUC [7]: 3760 ng·h/mL | concentration at 6 h [8]: 10600 ng/g | Activity (Helicobacter pylori [9]): 1.7 log10CFU | half-life [10]: 3.9 h | concentration at 24 h [11]: 54.6 ng/g | Activity (Gardnerella vaginalis [12]): <=0.5 ug ml-1 | Activity (Syrian golden hamster [13]): 10% | MIC (Gardnerella vaginalis [14]): 0.004 µg/mL (≈ 0.00424 µM) | concentration at 2 h [15]: 5900 ng/g | Activity (Helicobacter pylori [16]): <5 10^-9No_unit | Activity (Syrian golden hamster [17]): 100% | MIC [18]: 0.001 µg/mL (≈ 0.00106 µM) | concentration at 0.5 h [19]: 114 ng/g | half-life [20]: 3.4 h | concentration at 12 h [21]: 138 ng/g | concentration at 24 h [22]: 7.26 ng/g | MIC (Bacteroides fragilis): 0.015 µg/mL (≈ 0.0159 µM) | MIC (Gardnerella vaginalis [23]): ≤ 0.004 µg/mL | MIC90 (Gardnerella vaginalis [23]): 0.06 µg/mL (≈ 0.0636 µM) | AUC [24]: 4530 ng·h/mL | AUC [25]: 6490 ng·h/mL | concentration at 0.5 h [26]: 2620 ng/g | concentration at 12 h [27]: 115 ng/g | MIC (Bifidobacterium longum): 0.015 µg/mL (≈ 0.0159 µM) | MIC (Helicobacter pylori [28]): ≤ 0.001 µg/mL | MIC90 (Helicobacter pylori [28]): 0.125 µg/mL (≈ 0.132 µM) | concentration at 12 h [29]: 366 ng/g | MIC [30]: 0.008 µg/mL (≈ 0.00847 µM) | MIC (Clostridium sporogenes): 0.015 µg/mL (≈ 0.0159 µM) | clearance [31]: 26 mL/min/kg | Activity (Clostridioides difficile [32]): 1 µg/mL
